Key:
[1] = system: A2780; test: Cytotoxicity against human A2780 cells after 2 days by Alamar blue assay; assay type: cell-based; conditions: A2780, 48 h
[2] = system: Plasmodium falciparum; test: Antimalarial activity against chloroquine/mefloquine-resistant Plasmodium falciparum Dd2 measured after 72 hrs by SYBR green1 dye based fluorescence assay; assay type: functional, organism-based
In short: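 Whole-parasite growth inhibition, 72 h treatment, SYBR Green I fluorescence read-out, IC50 derived. Both fractions and isolated compounds were tested on the chloroquine/mefloquine-resistant Dd2 strain. Artemisinin served as positive control.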

[3] = Plasmodium falciparum, Dd2, 72 h

Compound | IC50 [1] [µM] | IC50 [2, 3] [µM] | IC50 [2] [µM]
C/C(=C/CC/C(C)=C/C(=O)C[C@]1(C)CCc2cc(O)cc(C)c2O1)CO | > 10 | 24 | –
COc1cc(C)c2c(c1)CC[C@@](C)(CC(=O)/C=C(\C)CC/C=C(\C)CO)O2 | > 10 | 24 | –
CC1=CCCC(C)(CC(=O)C[C@]2(C)CCc3cc(O)cc(C)c3O2)OC1 (single isomer, unassigned; diastereomer 2) | – | – | 23
C/C(=C\CC/C(C)=C/C(=O)C[C@]1(C)C=Cc2cc(O)cc(C)c2O1)CO | > 10 | > 112 | –
C/C(=C\CC/C(C)=C/C(=O)C[C@]1(C)CCc2cc(O)cc(C)c2O1)CO | > 10 | > 112 | –
CC1=CCCC(C)(CC(=O)C[C@]2(C)CCc3cc(O)cc(C)c3O2)OC1 (single isomer, unassigned; diastereomer 1) | > 10 | – | 109
C[C@@H]1CC[C@H]2[C@@H](C)C(=O)O[C@@H]3O[C@@]4(C)CC[C@@H]1[C@]32OO4 [ARTEMISININ] | – | 0.009 | –
C/C(=C/CC/C(C)=C\C(=O)C[C@]1(C)CCc2cc(O)cc(C)c2O1)CO | > 10 | – | –
C/C(=C\CC/C(C)=C/CC[C@]1(C)C=Cc2cc(O)cc(C)c2O1)CO | > 10 | – | –
C/C(=C/C(=O)C[C@]1(C)CCc2cc(O)cc(C)c2O1)CC/C=C(\C)CO | > 10 | – | –

Source: ChEMBL document CHEMBL4138134, “Antiplasmodial Chromanes and Chromenes from the Monotypic Plant Species Koeberlinia spinosa” (J Nat Prod, 2018)
